Assay results published in paper PMC8963331 (Toxicological Sciences, 2022).

What was measured:
[1] = system: Crl:CD Sprague Dawley (SD) rats; test: Rat 4-, 13-, 26-week repeat-dose general toxicity studies; type: in vivo; conditions: rat
In short: (§1)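 Crl:CD Sprague Dawley rats, 7–8 weeks old at start, dosed daily by oral gavage (10 ml/kg) at 0 (vehicle), 30, 100 or 1000 mg/kg/day for 4, 13 or 26 weeks. n = 10/sex/group, plus 4-week dose-free recovery (n = 5/sex). Rats fasted overnight. Hematology, coagulation and clinical chemistry sampled at baseline, end of dosing and end of recovery. Sexes pooled; treated groups compared with vehicle; variance homogeneity by […] Levene test.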

[2] = as above; type: in vivo; conditions: both, Sprague-Dawley (Crl:CD), rat, in vivo, oral
In short: as §1

[3] = Rabbit EFD study: maternal and fetal plasma toxicokinetics; type: in vivo
[4] = Dog repeat-dose toxicity studies: plasma toxicokinetics; type: in vivo
[5] = Rabbit embryo–fetal development; type: in vivo; conditions: female, rabbit, in vivo, oral
In short: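 Time-mated female rabbits, 6–8 months old at dosing start, gavaged daily (10 ml/kg) with vehicle or 10, 30 or 60 mg/kg/day test compound over GDs 7–19; n = 22/group plus a toxicokinetic group. Cesarean-section endpoints: corpora lutea, implantation sites, preimplantation loss, resorptions. Fetuses weighed and examined externally, viscerally and, after evisceration and Alizarin Red S staining, skeletally. Fetal weights analysed by ANCOVA with Dunnett's test, litter size as covariate.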

[6] = Rat EFD study: maternal and fetal plasma toxicokinetics; type: in vivo
[7] = system: JAK1, JAK2, JAK3, and TYK2; conditions: ref Sandborn et al., 2020; cited from earlier work
[8] = maternal rabbit, GD 19, 30 and 60 mg/kg/day
[9] = maternal rat, 30 and 100 mg/kg/day
[10] = maternal rat, GD 17, 1000 mg/kg/day

Cc1cc(Nc2cc3ncccc3c(N[C@@H]3C[C@H]4CC[C@@H](C3)N4CCC#N)n2)n[nH]1 [izencitinib, Izencitinib]
effects on neutrophils ([1]; any dose, 3 studies): No izencitinib-related effects
changes in coagulation parameters ([1]; any dose, all 3 studies): no changes
other changes in organ weights or microscopic effects, including GI tissues ([1]; up to 1000 mg/kg/day, all studies): No other changes
tolerability ([1]; up to highest tested dose 1000 mg/kg/day, 4-, 13-, 26-week studies): well-tolerated
NOAEL at 26 weeks [2]: 1000 mg/kg/day
plasma Cave:protein-corrected JAK IC50 ratio ([3]; maternal rabbit, 10 mg/kg/day): < 1 ×
plasma Cave:uncorrected JAK IC50 ratio ([3]; maternal rabbit, 10 mg/kg/day): < 1 ×
Mean Cave ([3]; maternal rabbit, GD 7, 10 mg/kg/day oral): 0.365 ng/mL
Mean Cave ([3]; maternal rabbit, GD 7, 30 mg/kg/day oral): 3.28 ng/mL
Mean Cave ([3]; maternal rabbit, GD 7, 60 mg/kg/day oral): 21.8 ng/mL
Mean Cave ([3]; maternal rabbit, GD 19, 10 mg/kg/day oral): 0.754 ng/mL
plasma Cave:uncorrected JAK IC50 ratio ([3]; maternal rabbit, GD 19, 30 mg/kg/day): 1 ×
Mean Cave ([3]; maternal rabbit, GD 19, 30 mg/kg/day oral): 18.7 ng/mL
plasma Cave:uncorrected JAK IC50 ratio ([3]; maternal rabbit, GD 19, 60 mg/kg/day): 6 ×
Mean Cave ([3]; maternal rabbit, GD 19, 60 mg/kg/day oral): 76.7 ng/mL
plasma Cave:protein-corrected JAK IC50 ratios [3, 8]: < 1 ×
time at supratherapeutic plasma levels [3, 8]: 6 to 9 h
nonclinical:clinical AUC ratio at the NOAEL ([3]; rabbit EFD study, 60 mg/kg/day, vs human 300 mg QD): 33 fold
fetal plasma concentrations, all other samples ([3]; rabbit fetuses, undetectable, limit of quantitation): < 1 ng/mL
concentration at 3 h ([3]; rabbit, fetal plasma, oral, 60 mg/kg/day): 1.55 ng/mL
nonclinical:clinical systemic AUC margin at the NOAEL ([4]; dog 39-week study, 30 mg/kg/day, vs human 300 mg QD): 8 fold
Mean Cave ([4]; dog female, 10 mg/kg/day oral, 4 weeks, last day of dosing): 1.90 ng/mL
Mean Cave ([4]; dog female, 10 mg/kg/day oral, 13 weeks, last day of dosing): 1.53 ng/mL
Mean Cave ([4]; dog female, 10 mg/kg/day oral, 39 weeks, last day of dosing): 3.11 ng/mL
Mean Cave ([4]; dog female, 30 mg/kg/day oral, 4 weeks, last day of dosing): 14.8 ng/mL
Mean Cave ([4]; dog female, 30 mg/kg/day oral, 13 weeks, last day of dosing): 10.8 ng/mL
Mean Cave ([4]; dog female, 30 mg/kg/day oral, 39 weeks, last day of dosing): 20.5 ng/mL
Mean Cave ([4]; dog female, 100 mg/kg/day oral, 13 weeks, last day of dosing): 96.7 ng/mL
Mean Cave ([4]; dog female, 100 mg/kg/day oral, 39-week study, week 28 (day 197)): 131 ng/mL
Mean Cave ([4]; dog male, 10 mg/kg/day oral, 4 weeks, last day of dosing): 2.30 ng/mL
Mean Cave ([4]; dog male, 10 mg/kg/day oral, 13 weeks, last day of dosing): 1.61 ng/mL
Mean Cave ([4]; dog male, 10 mg/kg/day oral, 39 weeks, last day of dosing): 2.08 ng/mL
Mean Cave ([4]; dog male, 30 mg/kg/day oral, 4 weeks, last day of dosing): 19.1 ng/mL
Mean Cave ([4]; dog male, 30 mg/kg/day oral, 13 weeks, last day of dosing): 12.5 ng/mL
Mean Cave ([4]; dog male, 30 mg/kg/day oral, 39 weeks, last day of dosing): 15.9 ng/mL
Mean Cave ([4]; dog male, 100 mg/kg/day oral, 13 weeks, last day of dosing): 190 ng/mL
Mean Cave ([4]; dog male, 100 mg/kg/day oral, 39-week study, week 28 (day 197)): 69.6 ng/mL
plasma Cave:protein-corrected JAK IC50 ratio ([4]; dog, 10 mg/kg/day): < 1 ×
plasma Cave:uncorrected JAK IC50 ratio ([4]; dog, 10 mg/kg/day): < 1 ×
plasma Cave:protein-corrected JAK IC50 ratio ([4]; dog, 30 mg/kg/day): < 1 ×
plasma Cave:uncorrected JAK IC50 ratio ([4]; dog, 30 mg/kg/day): 1 ×
time within the therapeutic range ([4]; dog, 30 mg/kg/day): 6 to 9 h
plasma Cave:protein-corrected JAK IC50 ratio ([4]; dog, 100 mg/kg/day): 1–2 ×
plasma Cave:uncorrected JAK IC50 ratio ([4]; dog, 100 mg/kg/day): 7–11 ×
time at supratherapeutic plasma concentrations ([4]; dog, 100 mg/kg/day, all studies): up to 24 h
plasma Cave:uncorrected JAK IC50 ratio ([4]; dog, ≥100 mg/kg/day): ≥ 7 ×
NOAEL [5]: 60 mg/kg/day
Cave:protein-corrected IC50 ratio [6, 9]: < 1 ×
Cave:uncorrected IC50 ratio [6, 9]: < 1 ×
Mean Cave ([6]; maternal rat, GD 6, 30 mg/kg/day oral): 0.613 ng/mL
Mean Cave ([6]; maternal rat, GD 6, 100 mg/kg/day oral): 2.15 ng/mL
Mean Cave ([6]; maternal rat, GD 6, 1000 mg/kg/day oral): 16.2 ng/mL
Mean Cave ([6]; maternal rat, GD 17, 30 mg/kg/day oral): 0.663 ng/mL
Mean Cave ([6]; maternal rat, GD 17, 100 mg/kg/day oral): 2.88 ng/mL
plasma Cave:protein-corrected JAK IC50 ratio [6, 10]: < 1 ×
plasma Cave:uncorrected JAK IC50 ratio [6, 10]: 2 ×
time at supratherapeutic plasma levels [6, 10]: 12 to 15 h
Mean Cave ([6]; maternal rat, GD 17, 1000 mg/kg/day oral): 23.8 ng/mL
nonclinical:clinical AUC ratio at the NOAEL ([6]; rat EFD study, 1000 mg/kg/day, vs human 300 mg QD): 10 fold
fetal plasma concentrations, all other samples ([6]; rat fetuses, below lower limit of quantitation): < 1 ng/mL
concentration at 3 h ([6]; rat, fetal plasma, oral, 1000 mg/kg/day): 1.18 ng/mL
human cellular JAK IC50 range, uncorrected [7]: 0.01273 to 0.08031 µg/mL
